Measured values as given in ChEMBL document CHEMBL2417469, “Synthesis of novel analogs of 2-pyrazoline obtained from [(7-chloroquinolin-4-yl)amino]chalcones and hydrazine as potential antitumor and antimalarial agents” (Eur J Med Chem, 2013).
≈ marks a conversion by molar mass, not a printed value.

What was measured:
[1] = test system: NCI-H522; assay: Cytotoxicity against human NCI-H522 cells after 48 hrs by SRB assay; format: functional; conditions: NCI-H522, 48 h; for CC50: read-out: LC50 (the source's name)
Procedure, shortened: (§1)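 NCI 60-cell-line screen. Cells preincubated 24 h at 37 °C, 5% CO2; time-zero plates TCA-fixed. Compounds dissolved in DMSO and tested at five concentrations (100, 10, 1.0, 0.1, 0.01 µM) for 48 h continuous exposure. Adherent cells fixed with cold TCA (10% final), then SRB stained; absorbance at 515 nm. GI50, TGI and LC50 calculated from growth relative to time-zero and untreated controls.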

[2] = test system: NCI/ADR-RES; assay: Cytotoxicity against human NCI/ADR-RES cells after 48 hrs by SRB assay; format: functional; conditions: for CC50: read-out: LC50 (the source's name); procedure, shortened: as §1
[3] = test system: SN12C; assay: Cytotoxicity against human SN12C cells after 48 hrs by SRB assay; format: functional; procedure, shortened: as §1
[4] = Toxicity in RBC (unknown origin) assessed as hemolysis after 48 hrs at 20 to 80 ug/ml by spectrophotometry; format: cell-based, Erythrocyte; conditions: red blood cells (RBC); read-out: Activity
Procedure, shortened: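 Red blood cells at 5% hematocrit in RPMI 1640 exposed to 20, 40 and 80 µg/mL for 48 h at 37 °C; free hemoglobin read spectrophotometrically at 542 nm.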

[5] = test system: OVCAR-5; assay: Cytotoxicity against human OVCAR5 cells after 48 hrs by SRB assay; format: functional; conditions: OVCAR-5, 48 h; procedure, shortened: as §1
[6] = test system: HL-60(TB); assay: Cytotoxicity against human HL-60(TB) cells after 48 hrs by SRB assay; format: functional; conditions: HL-60, 48 h; for CC50: read-out: LC50 (the source's name); procedure, shortened: as §1
[7] = test system: SK-MEL-5; assay: Cytotoxicity against human SK-MEL-5 cells after 48 hrs by SRB assay; format: functional; conditions: SK-MEL-5, 48 h; procedure, shortened: as §1
[8] = test system: SW-620; assay: Cytotoxicity against human SW620 cells after 48 hrs by SRB assay; format: functional; conditions: SW-620, 48 h
Procedure, shortened: (§2)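 NCI 60-cell screen. Cells grew 24 h (37 °C, 5% CO2) before compound was added. Compounds were in DMSO and diluted in medium with gentamicin, then tested at five levels (100, 10, 1.0, 0.1, 0.01 µM) with 48 h continuous exposure. Adherent cells were fixed with TCA (10% final) and stained with 0.4% SRB, absorbance read at 515 nm. A time-zero plate was included. LC50 is the concentration giving 50% loss of protein relative to time zero.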

[9] = test system: MOLT-4; assay: Cytotoxicity against human MOLT4 cells after 48 hrs by SRB assay; format: functional; conditions: MOLT-4, 48 h; procedure, shortened: as §1
[10] = test system: SF-295; assay: Cytotoxicity against human SF295 cells after 48 hrs by SRB assay; format: functional; conditions: SF-295, 48 h; procedure, shortened: as §1
[11] = Cytotoxicity against human EKVX cells after 48 hrs by SRB assay; format: functional; procedure, shortened: as §1
[12] = test system: OVCAR-3; assay: Cytotoxicity against human OVCAR3 cells after 48 hrs by SRB assay; format: functional; conditions: OVCAR-3, 48 h; procedure, shortened: as §1
[13] = test system: ACHN; assay: Cytotoxicity against human ACHN cells after 48 hrs by SRB assay; format: functional; conditions: for CC50: read-out: LC50 (the source's name); procedure, shortened: as §1
[14] = test system: Plasmodium falciparum; assay: Antimalarial activity against Plasmodium falciparum NF54 infected in human serum at 20 ug/ml after 48 hrs by fluorometric method; format: functional
Procedure, shortened: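 Asynchronous P. falciparum NF54 at 1.5–2% parasitemia, 5% hematocrit in RPMI with 10% human serum, exposed 48 h at 37 °C under 90% N2/5% CO2/5% O2 at the stated concentration; parasite DNA stained with ethidium bromide after proteinase K lysis; viability % = (Flu treated − medium)/(Flu untreated − medium) ×100; triplicate.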

[15] = test system: T47D; assay: Cytotoxicity against human T47D cells after 48 hrs by SRB assay; format: functional; procedure, shortened: as §2
[16] = test system: SNB-75; assay: Cytotoxicity against human SNB75 cells after 48 hrs by SRB assay; format: functional; conditions: SNB-75, 48 h; procedure, shortened: as §2
[17] = test system: RPMI-8226; assay: Cytotoxicity against human RPMI8226 cells after 48 hrs by SRB assay; format: functional; conditions: RPMI-8226, 48 h; procedure, shortened: as §1
[18] = test system: UACC-257; assay: Cytotoxicity against human UACC257 cells after 48 hrs by SRB assay; format: functional; conditions: UACC-257, 48 h; procedure, shortened: as §2
[19] = test system: K562; assay: Cytotoxicity against human K562 cells after 48 hrs by SRB assay; format: functional; conditions: K562, 48 h; procedure, shortened: as §1
[20] = test system: NCI-H23; assay: Cytotoxicity against human NCI-H23 cells after 48 hrs by SRB assay; format: functional; conditions: NCI-H23, 48 h; for CC50: read-out: LC50 (the source's name); procedure, shortened: as §1
[21] = test system: HOP-62; assay: Cytotoxicity against human HOP62 cells after 48 hrs by SRB assay; format: functional; conditions: HOP-62, 48 h; procedure, shortened: as §1
[22] = test system: BT-549; assay: Cytotoxicity against human BT549 cells after 48 hrs by SRB assay; format: functional; conditions: BT-549, 48 h; procedure, shortened: as §1
[23] = test system: COLO 205; assay: Cytotoxicity against human COLO205 cells after 48 hrs by SRB assay; format: functional; conditions: COLO 205, 48 h; procedure, shortened: as §1
[24] = test system: NCI-H460; assay: Cytotoxicity against human NCI-H460 cells after 48 hrs by SRB assay; format: functional; conditions: NCI-H460, 48 h; procedure, shortened: as §1
[25] = test system: Plasmodium falciparum; assay: Antimalarial activity against Plasmodium falciparum NF54 infected in human serum after 48 hrs by fluorometric method; format: functional, organism-based
Procedure, shortened: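 Asynchronous P. falciparum NF54 cultures at 1.5–2% parasitemia, 5% hematocrit in RPMI with 10% human serum; equal volumes of parasite suspension and compound dilutions (from 100 µg/mL stock) incubated 48 h, 37 °C, 90% N2/5% CO2/5% O2. DNA extracted with proteinase K lysis, stained with ethidium bromide; fluorescence-based viability vs compound-free control. IC50 by Probit; triplicate.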

[26] = test system: NCI-H322M; assay: Cytotoxicity against human NCI-H322M cells after 48 hrs by SRB assay; format: functional; procedure, shortened: as §1

## COc1cc(C2CC(c3cccc(Nc4ccnc5cc(Cl)ccc45)c3)=NN2C=O)cc(OC)c1OC (centres undefined)
[1]
  GI50: 0.75 µM
  CC50: > 100 µM
[2]
  GI50: 1.36 µM
  CC50: > 100 µM
[3]
  GI50: 0.78 µM
  LC50 (50% net cell kill relative to time zero): > 100 µM
[4]
  hemolysis at 48 h: 3.4%
[5]
  GI50: 4.32 µM
  LC50: > 100 µM
[6]
  GI50: 0.26 µM
  CC50: 3.97 µM
[7]
  GI50: 0.42 µM
  LC50 (concentration killing 50% of cells present at time zero): 23.5 µM
[8]
  GI50: 0.47 µM
  LC50: > 100 µM
[9]
  GI50: 0.59 µM
  LC50: > 100 µM
[10]
  GI50: 0.38 µM
  LC50: > 100 µM
[11]
  GI50: 0.98 µM
  LC50: > 100 µM
[12]
  GI50: 0.52 µM
  LC50: 6.06 µM
[13]
  GI50: 1.27 µM
  CC50: > 100 µM
[14]
  inhibition at 20 µg/mL: 24.6%
[15]
  GI50: 0.65 µM
  LC50 (concentration giving 50% cell kill relative to time zero): 69.3 µM
[16]
  GI50: 0.38 µM
  LC50 (50% net cell kill): 51 µM
[17]
  GI50: 8.83 µM
  LC50 (concentration killing 50% of cells): > 100 µM
[18]
  GI50: 1.4 µM
  LC50: > 100 µM
[19]
  GI50: 0.43 µM
  LC50 (concentration killing 50% of cells): > 100 µM
[20]
  GI50: 1.38 µM
  CC50: > 100 µM
[21]
  GI50: 1.12 µM
  LC50 (50% lethal concentration): 66.5 µM
[22]
  GI50: 0.39 µM
  LC50 (50% net cell kill vs time zero): 4.61 µM
[23]
  GI50: 0.64 µM
  LC50: > 100 µM
[24]
  GI50: 0.42 µM
  LC50: > 100 µM

## CC(=O)N1N=C(c2ccc(Nc3ccnc4cc(Cl)ccc34)cc2)CC1c1ccc(Cl)cc1 (centres undefined)
[1]
  GI50: 5.05 µM
  CC50: > 100 µM
[2]
  GI50: 3.04 µM
  CC50: > 100 µM
[3]
  GI50: 30.7 µM
  LC50 (50% net cell kill relative to time zero): > 100 µM
[4]
  hemolysis at 48 h: 3.4%
[5]
  GI50: > 100 µM
  LC50: > 100 µM
[6]
  GI50: 3.56 µM
  CC50: > 100 µM
[25]
  IC50: 54.6 µg/mL (≈ 115 µM)
[7]
  GI50: 2.2 µM
  LC50 (concentration killing 50% of cells present at time zero): > 100 µM
[8]
  GI50: 100 µM
  LC50: > 100 µM
[9]
  GI50: 2.42 µM
  LC50: > 100 µM
[10]
  GI50: 3.58 µM
  LC50: > 100 µM
[11]
  LC50: > 100 µM
[12]
  GI50: 7.19 µM
  LC50: > 100 µM
[13]
  GI50: 3.96 µM
  CC50: > 100 µM
[14]
  inhibition at 20 µg/mL: 32.9%
[15]
  GI50: 1.57 µM
  LC50 (concentration giving 50% cell kill relative to time zero): > 100 µM
[16]
  LC50 (50% net cell kill): > 100 µM
[26]
  GI50: > 100 µM
  LC50 (50% lethal concentration): > 100 µM
[18]
  GI50: > 100 µM
  LC50: > 100 µM
[20]
  GI50: > 100 µM
  CC50: > 100 µM
[21]
  GI50: > 100 µM
  LC50 (50% lethal concentration): > 100 µM
[22]
  GI50: 5.4 µM
  LC50 (50% net cell kill vs time zero): > 100 µM
[23]
  GI50: 5.93 µM
  LC50: > 100 µM
[24]
  GI50: > 100 µM
  LC50: > 100 µM
